Measurements published in ChEMBL document CHEMBL1765003, “Discovery of (1S,2R,3R)-2,3-dimethyl-2-phenyl-1-sulfamidocyclopropanecarboxylates: novel and highly selective aggrecanase inhibitors” (J Med Chem, 2011).

Key:
[1] = target: Disintegrin and metalloproteinase domain-containing protein 17 (Homo sapiens, UniProt P78536); test: Inhibition of human recombinant TACE after 60 mins by fluorescence plate reader
In short: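 rh-TACE at 80 ng/mL with 10 μM MCA-Pro-Leu-Ala-Gln-Ala-Val-Dpa-Arg-Ser-Ser-Ser-Arg-NH₂, in 100 mM Tris-HCl pH 7.5, 150 mM NaCl, 10 mM CaCl₂, 0.05% Brij-35. Inhibitor preincubated for 15 min at 25 °C. Fluorescence (ex 325/em 405 nm) read at 60 min. IC50 from three linear-range points; mean of ≥2.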

Interstitial collagenase = target: T1, Interstitial collagenase (Homo sapiens, UniProt P03956); test: Inhibition of human recombinant MMP1 after 60 mins by fluorescence plate reader
T1 sequence (P03956 whole entry): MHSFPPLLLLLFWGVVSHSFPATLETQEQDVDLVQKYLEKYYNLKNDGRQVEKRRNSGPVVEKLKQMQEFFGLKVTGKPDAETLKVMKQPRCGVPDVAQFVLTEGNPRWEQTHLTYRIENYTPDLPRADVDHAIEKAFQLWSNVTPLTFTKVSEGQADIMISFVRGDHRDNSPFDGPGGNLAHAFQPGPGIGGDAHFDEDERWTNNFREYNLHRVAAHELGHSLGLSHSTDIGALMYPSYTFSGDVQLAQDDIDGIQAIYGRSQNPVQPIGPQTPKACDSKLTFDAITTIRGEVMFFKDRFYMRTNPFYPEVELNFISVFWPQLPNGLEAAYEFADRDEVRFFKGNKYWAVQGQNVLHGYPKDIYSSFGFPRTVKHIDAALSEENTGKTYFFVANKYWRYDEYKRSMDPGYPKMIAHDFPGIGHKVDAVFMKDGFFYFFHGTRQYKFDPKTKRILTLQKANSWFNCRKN
In short: (§1)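 Recombinant human enzyme at 20 ng/mL with 10 μM MOCAc-Lys-Pro-Leu-Gly-Leu-A2pr(Dnp)-Ala-Arg-NH₂, in 100 mM Tris-HCl pH 7.5, 150 mM NaCl, 10 mM CaCl₂, 0.05% Brij-35. Enzyme pretreated with inhibitor for 15 min at 25 °C, then substrate added. Fluorescence (ex 325, em 405 nm) read at 60 min. IC50 taken from three points in the linear range; mean of ≥2 determinations.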

[2] = target: Matrix metalloproteinase-14 (Homo sapiens, UniProt P50281); test: Inhibition of human recombinant MMP14 after 60 mins by fluorescence plate reader; in short: as §1
[3] = target: T2, A disintegrin and metalloproteinase with thrombospondin motifs 5 (Homo sapiens, UniProt Q9UNA0); test: Inhibition of human recombinant aggrecanase 2 after 150 mins by fluorescence plate reader
T2 sequence (Q9UNA0 whole entry): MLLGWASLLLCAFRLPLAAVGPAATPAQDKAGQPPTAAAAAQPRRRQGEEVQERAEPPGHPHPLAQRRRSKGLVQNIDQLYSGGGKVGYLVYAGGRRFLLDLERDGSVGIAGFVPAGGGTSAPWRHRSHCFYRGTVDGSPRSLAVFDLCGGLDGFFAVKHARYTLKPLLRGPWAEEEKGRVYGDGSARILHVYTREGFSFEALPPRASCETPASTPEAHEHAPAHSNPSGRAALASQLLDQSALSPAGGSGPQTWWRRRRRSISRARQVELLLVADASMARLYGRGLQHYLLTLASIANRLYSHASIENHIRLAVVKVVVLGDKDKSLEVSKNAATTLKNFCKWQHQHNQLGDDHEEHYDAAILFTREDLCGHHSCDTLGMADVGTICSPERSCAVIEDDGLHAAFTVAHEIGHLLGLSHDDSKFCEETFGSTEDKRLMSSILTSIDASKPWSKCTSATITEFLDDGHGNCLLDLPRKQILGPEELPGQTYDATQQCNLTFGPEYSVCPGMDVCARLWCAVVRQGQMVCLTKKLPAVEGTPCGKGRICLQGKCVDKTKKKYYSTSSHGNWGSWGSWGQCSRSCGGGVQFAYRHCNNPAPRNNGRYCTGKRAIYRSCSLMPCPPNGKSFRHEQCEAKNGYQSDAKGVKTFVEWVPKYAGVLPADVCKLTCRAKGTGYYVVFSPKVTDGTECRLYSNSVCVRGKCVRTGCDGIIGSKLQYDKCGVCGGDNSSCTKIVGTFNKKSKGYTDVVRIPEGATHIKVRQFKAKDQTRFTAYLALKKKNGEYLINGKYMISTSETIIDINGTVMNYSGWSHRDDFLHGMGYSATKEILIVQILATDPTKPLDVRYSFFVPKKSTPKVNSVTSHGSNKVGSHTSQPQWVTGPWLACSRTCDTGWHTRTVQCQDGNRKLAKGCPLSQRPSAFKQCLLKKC

[4] = target: T3, A disintegrin and metalloproteinase with thrombospondin motifs 4 (Homo sapiens, UniProt O75173); test: Inhibition of human recombinant aggrecanase 1 after 150 mins by fluorescence plate reader
T3 sequence (O75173 whole entry): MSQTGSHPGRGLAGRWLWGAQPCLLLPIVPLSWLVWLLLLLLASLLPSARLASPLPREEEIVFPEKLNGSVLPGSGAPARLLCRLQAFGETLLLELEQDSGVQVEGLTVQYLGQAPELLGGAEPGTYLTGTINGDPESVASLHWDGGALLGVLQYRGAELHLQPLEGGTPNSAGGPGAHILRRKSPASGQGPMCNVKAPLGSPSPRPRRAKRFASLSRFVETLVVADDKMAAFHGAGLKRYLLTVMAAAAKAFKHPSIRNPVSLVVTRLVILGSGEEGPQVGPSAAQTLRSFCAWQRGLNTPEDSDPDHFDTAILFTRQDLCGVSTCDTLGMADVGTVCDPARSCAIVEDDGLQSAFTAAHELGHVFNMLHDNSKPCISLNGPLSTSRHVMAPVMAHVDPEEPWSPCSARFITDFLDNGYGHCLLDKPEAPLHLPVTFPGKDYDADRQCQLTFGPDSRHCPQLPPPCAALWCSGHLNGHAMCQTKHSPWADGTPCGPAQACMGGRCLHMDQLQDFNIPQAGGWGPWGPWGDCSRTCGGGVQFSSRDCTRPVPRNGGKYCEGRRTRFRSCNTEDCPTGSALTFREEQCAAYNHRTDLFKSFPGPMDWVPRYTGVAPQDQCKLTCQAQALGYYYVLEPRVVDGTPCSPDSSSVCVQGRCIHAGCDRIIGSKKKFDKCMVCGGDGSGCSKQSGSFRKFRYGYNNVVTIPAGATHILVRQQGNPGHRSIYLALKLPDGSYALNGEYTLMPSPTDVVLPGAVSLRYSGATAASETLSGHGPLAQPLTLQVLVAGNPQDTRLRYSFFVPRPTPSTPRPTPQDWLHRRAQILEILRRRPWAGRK

Cytochrome P450 3A4 = Cytochrome P450 3A4 (Homo sapiens, UniProt P08684); test: Inhibition of CYP3A4 at up to 50 uM; type: ADME
Cytochrome P450 2C19 = Cytochrome P450 2C19 (Homo sapiens, UniProt P33261); test: Inhibition of CYP2C19 at up to 50 uM; type: ADME
Cytochrome P450 2C9 = Cytochrome P450 2C9 (Homo sapiens, UniProt P11712); test: Inhibition of CYP2C9 at up to 50 uM; type: ADME
Cytochrome P450 2D6 = Cytochrome P450 2D6 (Homo sapiens, UniProt P10635); test: Inhibition of CYP2D6 at up to 50 uM; type: ADME
Cytochrome P450 1A2 = target: T4, Cytochrome P450 1A2 (Homo sapiens, UniProt P05177); test: Inhibition of CYP1A2 at up to 50 uM; type: ADME
T4 sequence (P05177 whole entry): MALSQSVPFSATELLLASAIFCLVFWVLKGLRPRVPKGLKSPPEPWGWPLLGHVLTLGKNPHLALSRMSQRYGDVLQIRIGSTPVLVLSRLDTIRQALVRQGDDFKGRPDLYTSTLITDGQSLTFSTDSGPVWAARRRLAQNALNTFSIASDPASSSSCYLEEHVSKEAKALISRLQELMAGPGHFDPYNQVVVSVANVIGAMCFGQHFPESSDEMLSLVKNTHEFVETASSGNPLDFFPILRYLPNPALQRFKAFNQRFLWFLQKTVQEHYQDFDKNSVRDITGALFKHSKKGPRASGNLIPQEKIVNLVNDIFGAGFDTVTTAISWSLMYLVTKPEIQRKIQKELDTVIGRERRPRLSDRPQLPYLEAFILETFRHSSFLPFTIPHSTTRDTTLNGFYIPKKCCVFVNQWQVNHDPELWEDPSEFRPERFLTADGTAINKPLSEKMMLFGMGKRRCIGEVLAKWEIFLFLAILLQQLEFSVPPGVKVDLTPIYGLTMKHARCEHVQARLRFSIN

Cytochrome P450 2A6 = target: T5, Cytochrome P450 2A6 (Homo sapiens, UniProt P11509); test: Inhibition of CYP2A6 at up to 50 uM; type: ADME
T5 sequence (P11509 whole entry): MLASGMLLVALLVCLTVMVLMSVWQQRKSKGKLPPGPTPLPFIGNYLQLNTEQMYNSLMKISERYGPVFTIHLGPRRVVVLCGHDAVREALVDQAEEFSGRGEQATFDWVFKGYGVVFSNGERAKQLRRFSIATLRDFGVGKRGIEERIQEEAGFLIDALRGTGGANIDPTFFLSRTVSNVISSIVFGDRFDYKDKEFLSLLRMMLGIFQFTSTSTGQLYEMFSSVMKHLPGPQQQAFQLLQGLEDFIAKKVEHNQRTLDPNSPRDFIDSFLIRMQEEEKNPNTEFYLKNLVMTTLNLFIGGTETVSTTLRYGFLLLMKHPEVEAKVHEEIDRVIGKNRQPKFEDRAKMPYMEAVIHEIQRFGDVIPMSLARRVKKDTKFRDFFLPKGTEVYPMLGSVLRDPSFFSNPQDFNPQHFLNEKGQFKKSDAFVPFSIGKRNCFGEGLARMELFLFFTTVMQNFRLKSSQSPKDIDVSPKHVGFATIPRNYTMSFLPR

[5] = Volume of distribution at steady state in Sprague-Dawley rat at 1 mg/kg, iv; type: ADME, organism-based; parameters: dose 1 mg/kg, route intravenous; details: in vivo, read-out: Vdss
In short: (§2)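 Intravenous dose of 1 mg/kg. Blood sampled at 0.50, 1, 2, 4, 8 and 24 h. Plasma obtained by centrifugation at 10 000 rpm for 5 min and kept at −20 °C until analysis.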

[6] = Clearance in Sprague-Dawley rat at 1 mg/kg, iv; type: ADME, organism-based; parameters: dose 1 mg/kg, route intravenous; details: in vivo; in short: as §2
[7] = Half life in Sprague-Dawley rat at 10 mg/kg, po; type: ADME, organism-based; parameters: dose 10 mg/kg, route oral; details: in vivo
[8] = Cmax in Sprague-Dawley rat at 10 mg/kg, po; type: ADME, organism-based; parameters: dose 10 mg/kg, route oral; details: in vivo
[9] = AUC in Sprague-Dawley rat at 10 mg/kg, po; type: ADME, organism-based; parameters: dose 10 mg/kg, route oral; details: plasma
[10] = Oral bioavailability in Sprague-Dawley rat at 10 mg/kg; type: ADME, organism-based; details: Sprague-Dawley, in vivo
Homo sapiens = species on record: Homo sapiens; test: Selectivity ratio of IC50 for human recombinant MMP14 to IC50 for human recombinant aggrecanase 2

Disintegrin and metalloproteinase domain-containing protein 17, sequence (P78536 whole entry, the tested form may be a part): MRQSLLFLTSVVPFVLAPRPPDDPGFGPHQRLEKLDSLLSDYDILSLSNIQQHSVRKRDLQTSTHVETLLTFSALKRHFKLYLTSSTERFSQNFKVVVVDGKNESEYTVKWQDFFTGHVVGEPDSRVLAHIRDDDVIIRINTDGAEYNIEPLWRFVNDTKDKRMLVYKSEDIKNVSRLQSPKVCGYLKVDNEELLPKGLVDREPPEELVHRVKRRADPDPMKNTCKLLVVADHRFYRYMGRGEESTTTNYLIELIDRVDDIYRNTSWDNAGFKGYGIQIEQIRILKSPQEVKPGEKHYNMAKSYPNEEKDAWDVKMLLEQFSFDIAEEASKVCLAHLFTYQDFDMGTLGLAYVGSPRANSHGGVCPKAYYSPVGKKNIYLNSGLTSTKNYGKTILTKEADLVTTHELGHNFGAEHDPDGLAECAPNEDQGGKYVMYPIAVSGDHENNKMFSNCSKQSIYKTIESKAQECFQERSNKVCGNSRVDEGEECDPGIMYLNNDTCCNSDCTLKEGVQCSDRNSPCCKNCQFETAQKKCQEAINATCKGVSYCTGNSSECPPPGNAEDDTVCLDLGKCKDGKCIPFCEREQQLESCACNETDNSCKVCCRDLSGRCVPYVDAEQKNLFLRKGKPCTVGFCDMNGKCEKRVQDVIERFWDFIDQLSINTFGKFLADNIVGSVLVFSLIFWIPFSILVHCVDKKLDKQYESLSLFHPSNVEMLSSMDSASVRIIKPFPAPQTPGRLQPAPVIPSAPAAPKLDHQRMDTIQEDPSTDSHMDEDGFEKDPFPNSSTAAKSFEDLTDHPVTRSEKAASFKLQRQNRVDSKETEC
Cytochrome P450 3A4, sequence (P08684 whole entry): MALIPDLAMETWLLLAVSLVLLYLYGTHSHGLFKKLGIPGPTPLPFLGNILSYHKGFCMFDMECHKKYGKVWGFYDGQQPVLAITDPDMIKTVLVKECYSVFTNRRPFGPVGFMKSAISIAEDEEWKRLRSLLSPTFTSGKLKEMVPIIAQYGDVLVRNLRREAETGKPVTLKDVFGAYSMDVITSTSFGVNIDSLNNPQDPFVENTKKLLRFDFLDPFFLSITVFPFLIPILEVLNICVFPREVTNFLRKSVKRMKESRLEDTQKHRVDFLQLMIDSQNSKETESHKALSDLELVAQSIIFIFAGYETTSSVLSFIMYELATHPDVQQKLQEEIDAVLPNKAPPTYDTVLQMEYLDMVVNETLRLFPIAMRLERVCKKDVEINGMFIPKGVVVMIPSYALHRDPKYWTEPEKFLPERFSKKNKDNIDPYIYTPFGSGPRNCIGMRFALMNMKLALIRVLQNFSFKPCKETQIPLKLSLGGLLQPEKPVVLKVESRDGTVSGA
Cytochrome P450 2C19, sequence (P33261 whole entry): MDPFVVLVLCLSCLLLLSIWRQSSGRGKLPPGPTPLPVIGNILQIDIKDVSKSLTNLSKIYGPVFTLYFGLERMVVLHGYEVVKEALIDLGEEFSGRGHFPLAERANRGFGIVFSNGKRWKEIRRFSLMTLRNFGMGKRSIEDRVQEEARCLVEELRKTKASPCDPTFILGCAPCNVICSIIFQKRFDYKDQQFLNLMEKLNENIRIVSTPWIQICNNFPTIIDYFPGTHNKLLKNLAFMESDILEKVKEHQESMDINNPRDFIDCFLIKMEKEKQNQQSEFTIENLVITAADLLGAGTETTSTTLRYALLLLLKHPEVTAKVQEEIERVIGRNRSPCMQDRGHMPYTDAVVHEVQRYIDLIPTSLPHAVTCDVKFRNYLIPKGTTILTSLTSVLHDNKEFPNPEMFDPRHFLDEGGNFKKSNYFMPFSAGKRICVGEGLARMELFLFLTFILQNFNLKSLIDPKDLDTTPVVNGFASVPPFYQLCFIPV
Cytochrome P450 2D6, sequence (P10635 whole entry): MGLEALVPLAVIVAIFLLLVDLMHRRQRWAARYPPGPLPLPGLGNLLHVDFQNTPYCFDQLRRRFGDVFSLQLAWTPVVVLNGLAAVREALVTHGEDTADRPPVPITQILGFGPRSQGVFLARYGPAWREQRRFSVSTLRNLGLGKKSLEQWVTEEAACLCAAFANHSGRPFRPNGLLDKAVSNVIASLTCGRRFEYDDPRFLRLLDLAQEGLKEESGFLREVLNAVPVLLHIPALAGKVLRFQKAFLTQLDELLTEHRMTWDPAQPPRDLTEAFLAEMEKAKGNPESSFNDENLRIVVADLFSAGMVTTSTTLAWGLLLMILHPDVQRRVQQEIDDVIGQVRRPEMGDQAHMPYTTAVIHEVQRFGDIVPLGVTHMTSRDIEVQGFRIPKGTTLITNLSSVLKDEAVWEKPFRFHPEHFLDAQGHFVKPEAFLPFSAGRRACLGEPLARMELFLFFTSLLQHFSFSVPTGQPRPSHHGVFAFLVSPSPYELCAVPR
Cytochrome P450 2C9, sequence (P11712 whole entry): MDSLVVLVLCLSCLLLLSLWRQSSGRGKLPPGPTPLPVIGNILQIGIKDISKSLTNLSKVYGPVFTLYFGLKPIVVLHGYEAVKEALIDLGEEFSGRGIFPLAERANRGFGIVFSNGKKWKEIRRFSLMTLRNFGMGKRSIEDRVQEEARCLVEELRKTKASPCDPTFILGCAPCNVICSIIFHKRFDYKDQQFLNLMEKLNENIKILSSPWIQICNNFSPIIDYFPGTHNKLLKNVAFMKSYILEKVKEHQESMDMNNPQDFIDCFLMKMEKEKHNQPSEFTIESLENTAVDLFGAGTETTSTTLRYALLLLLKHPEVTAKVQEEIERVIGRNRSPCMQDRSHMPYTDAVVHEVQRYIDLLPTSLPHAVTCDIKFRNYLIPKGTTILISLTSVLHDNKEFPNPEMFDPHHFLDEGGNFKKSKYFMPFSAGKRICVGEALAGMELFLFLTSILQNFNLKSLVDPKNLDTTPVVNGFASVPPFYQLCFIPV

SMILES | IC50 [1] | IC50 (Interstitial collagenase) | IC50 [2] | IC50 [3] | IC50 [4] | inhibition (INH) (Cytochrome P450 3A4) | inhibition (INH) (Cytochrome P450 2C19) | inhibition (INH) (Cytochrome P450 2C9) | inhibition (INH) (Cytochrome P450 2D6) | inhibition (INH) (Cytochrome P450 1A2) | inhibition (INH) (Cytochrome P450 2A6) | Vd [5] | clearance [6] | half-life [7] | Cmax [8] | AUC [9] | bioavailability [10] | Ratio IC50 (Homo sapiens)
O=C(NO)[C@@H](NCC1CC1)[C@@H](Cc1cccc(O)c1)C(=O)N[C@H]1c2ccccc2C[C@H]1O | 430 nM | > 10000 nM | > 10000 nM | 12 nM | 3 nM | – | – | – | – | – | – | – | – | – | – | – | – | –
C[C@@H]1CN(S(=O)(=O)N[C@@]2(C(=O)O)[C@H](C)[C@]2(C)c2ccccc2)CCN1c1cc(C(F)F)on1 | > 10000 nM | > 10000 nM | > 10000 nM | 17 nM | – | Not Active | Not Active | Not Active | Not Active | Not Active | Not Active | 1.9 L/kg | 11.7 mL/min/kg | 1.9 h | 4.9 µM | 17.8 µM·h | 64% | –
C[C@@H]1CN(S(=O)(=O)N[C@@]2(C(=O)O)[C@H](C)[C@@H]2c2ccccc2)CCN1c1ccc(Cl)cc1 | > 10000 nM | > 10000 nM | 2100 nM | 37 nM | – | – | – | – | – | – | – | – | – | – | – | – | – | 10
C[C@@H]1[C@H](c2ccccc2)[C@]1(NS(=O)(=O)N1CCN(c2ccc(Cl)cc2)[C@@H](C)C1)C(=O)O | > 10000 nM | > 10000 nM | 2500 nM | 47 nM | – | – | – | – | – | – | – | – | – | – | – | – | – | 10
C[C@@H]1CN(S(=O)(=O)N[C@@]2(C(=O)O)[C@H](C)[C@]2(C)c2ccccc2)CCN1c1ccc(C#N)s1 | > 10000 nM | > 10000 nM | > 10000 nM | 29 nM | – | Not Active | Not Active | Not Active | Not Active | Not Active | Not Active | 2.6 L/kg | 4.83 mL/min/kg | 4.5 h | 15.9 µM | 88.4 µM·h | 119% | –
CC1(C)C[C@@H](O)CN(S(=O)(=O)c2ccc(OCc3ccc(Cl)cc3Cl)cc2)[C@H]1C(=O)NO | – | – | – | 1.4 nM | 1.1 nM | – | – | – | – | – | – | – | – | – | – | – | – | –
C[C@@H]1CN(S(=O)(=O)N[C@@]2(C(=O)O)[C@H](C)[C@@H]2c2ccccc2)CCN1c1cc(C(F)F)on1 | > 10000 nM | > 10000 nM | 5400 nM | 27 nM | – | – | – | – | – | – | – | – | – | – | – | – | – | 200
O=C(NO)c1nc2ccccc2c2c1CN(c1ccc(OCc3ccccc3)cc1)C2=O | – | – | – | 950 nM | 210 nM | – | – | – | – | – | – | – | – | – | – | – | – | –
CC(C)(NC(=O)[C@H](CCC(=O)O)NC(=O)c1ccc(-c2ccccc2)cc1)c1ccccc1 | – | – | – | 1100 nM | 210 nM | – | – | – | – | – | – | – | – | – | – | – | – | –
